Experimental data as given in PubChem BioAssay.
Results filed as inconclusive are left out.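 How the source made its calls, unless noted: active means viability increase at or above a cutoff of the median across tested compounds plus 3 SD (cut at about 8.5% in these data, passing the limit was not always enough); inconclusive means some gains above the cutoff, reason not given; inactive means the rest.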

What was measured:
[1] = S. cerevisiae growth inhibition in permissive medium (OD615), pilot counter-assay for S. cerevisiae lifespan shortening project, permissive growth control (AID 705;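 active means growth inhibition above 25% in both replicates, a cutoff set 3 SD above the mean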); settings: OD615, 24 h, at 10 µM, active compounds read high
Summary of the method: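 Material: engineered DeaD yeast; compound dosing: one dose 10 µM, DMSO 0.25% final; measure: yeast growth inhibition indicated by reduced 24 h OD615; detection: OD615 turbidity read; incubation: cells pre-grown 4 h, then 24 h compound exposure, 30 °C humidified; medium: permissive synthetic complete medium with raffinose and galactose carbon sources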

[2] = S. cerevisiae growth inhibition in restrictive medium, OD615, pilot screen, restrictive growth control, yeast lifespan reduction project (AID 706;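 active means growth inhibition above a set limit, 3 SD over mean compound inhibition, in both replicates, cut at about 43% in these data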;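 further: modified DeaD lifespan yeast strain shifted to restrictive glucose medium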); settings: OD615, 48 h, at 10 µM, active compounds read high
Summary of the method: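 material = engineered S. cerevisiae DeaD strain | medium = glucose-based CSMM-D restrictive medium | times = 4 h pre-incubation, 48 h exposure at 30 °C | technique = OD615 absorbance reading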

[3] = doxorubicin toxicity protection in MRP-1 cells – H69AR cells, CellTiter-Glo, duplicate, MRP-1 activator project, pilot screen (AID 807); settings: H69AR viability with doxorubicin, CellTiter-Glo luminescence; at 10 µM; active compounds read high;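 further: compound pretreatment 18-22 h then 72 h combined with doxorubicin; 0% = doxorubicin alone and 100% = vehicle without doxorubicin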
[4] = viability of HCT116 without oncogenic beta-catenin – human colon tumor cells, pilot screen (AID 823;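 active means cell viability at or below a set limit in both duplicate runs, the limit being the all-compound median minus 4 SD, cut at about 23% in these data, passing the limit was not always enough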;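 further: 0% = wells killed by 20 µM Hyamine and 100% = untreated DMSO cell wells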); settings: HCT116 beta-catenin knockout viability, CellTiter-Glo, 60 h; at 10 µM; active compounds read low
[5] = viability of PTEN-null HCT116 cells – cell-based, HCT116 clonal line, CellTiter-Glo, pilot screen (AID 824;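 active means viability at or below 27.92% in each of two runs, the all-compound median minus 4 SD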;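 further: 0% = 20 µM Hyamine control and 100% = vehicle cell control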); settings: HCT116 PTEN-deleted viability, 60 h, at 10 µM, active compounds read low
[6] = RAM pathway blockade in budding yeast – dse1pr::URA3 reporter, 5-FOA selection, pilot screen (AID 869;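 active means inhibition over a set limit, the all-compound mean plus 3 SD, in both replicate runs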;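 further: 0% = DMSO wells with no growth and 100% = 10 µM 1-NA-PP1 with full growth; RAM network block rescues cells from 5-FOA so hits raise OD615 growth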); settings: S. cerevisiae dse1pr::URA3 5-FOA growth, OD615, 2 d; at 10 µM; active compounds read high; strain carries analog-sensitive mutant Cbk1 kinase
[7] = RAM signaling pathway blockade in yeast – S. cerevisiae, Pdr1DBD-CYC8 efflux-inhibited sensitized strain, primary screen (AID 1298;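 active means RAM network inhibition above 8.4% in each of two replicates, 3 SD over the compound average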;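 further: 0% = DMSO untreated cells without growth and 100% = 10 µM 1-NA-PP1 full growth; higher means more yeast growth rescued from 5-FOA killing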); settings: S. cerevisiae cbk1-as DSE1-URA3 strain, 5-FOA growth OD615, 2 d; at 50 µM; active compounds read high

Cc1ccccc1-n1c(Cn2c(=O)sc3ccccc32)nnc1SCC(=O)N1CCOCC1
inactive: growth inhibition [1] -5.92% | growth inhibition [2] -11.6% | viability increase [3] -1.91% | viability [4] 102% | viability [5] 100% | inhibition [6] 1.56% | RAM network inhibition [7] 1.01%

COc1ccccc1N(CC(=O)Nc1ccccc1C)S(C)(=O)=O
inactive: growth inhibition [1] -5.63% | growth inhibition [2] -10.8% | viability increase [3] -3.72% | viability [4] 94.7% | viability [5] 95.7% | inhibition [6] 1.12% | RAM network inhibition [7] 1.62%

c1ccc(Cn2ncc3ccccc32)cc1
inactive: growth inhibition [1] -3.05% | growth inhibition [2] 4.4% | viability increase [3] -1.05% | viability [4] 94.8% | viability [5] 98% | inhibition [6] -0.165% | RAM network inhibition [7] -0.97%

O=C(NC1CCN(Cc2ccccc2)CC1)c1ccccc1F
inactive: growth inhibition [1] -3.78% | growth inhibition [2] -11.1% | viability increase [3] -1.39% | viability [4] 95% | viability [5] 98.9% | inhibition [6] 2.02% | RAM network inhibition [7] -0.41%

O=C(c1ccccc1NS(=O)(=O)c1cccs1)N1CCCC1
inactive: growth inhibition [1] -1.34% | growth inhibition [2] 3.17% | viability increase [3] -0.63% | viability [4] 93.1% | viability [5] 94.1% | inhibition [6] 1.84% | RAM network inhibition [7] 1.28%

CNC(=O)c1nnc(Cc2ccc(F)cc2)o1
inactive: growth inhibition [1] 2.65% | growth inhibition [2] 1.31% | viability increase [3] -0.04% | viability [4] 93.8% | viability [5] 98.9% | inhibition [6] 0.195% | RAM network inhibition [7] 2.48%

CCOC(=O)Cn1c(=O)oc2cc(S(=O)(=O)Nc3c(C)cc(C)cc3C)ccc21
inactive: growth inhibition [1] -11.4% | growth inhibition [2] -14.1% | viability increase [3] -2.56% | viability [4] 94.5% | viability [5] 95.3% | inhibition [6] 0.86% | RAM network inhibition [7] 4.9%

CC(C)c1ccc(NC(=O)C(c2ccccc2)N2CCOCC2)cc1 (stereo unspecified)
inactive: growth inhibition [1] -0.695% | growth inhibition [2] 0.125% | viability increase [3] 1.44% | viability [4] 91.3% | viability [5] 83.6% | inhibition [6] 0.515% | RAM network inhibition [7] 0.47%
